Assay results as given in ChEMBL document CHEMBL1123727, “Synthesis of 6-substituted beta-carbolines that behave as benzodiazepine receptor antagonists or inverse agonists” (J Med Chem, 1987).
Active and inactive are the calls of the source. No cut-off for these calls is given here.

Key:
[1] = target: GABA-A receptor; anion channel; experiment: In vitro displacement of [3H]diazepam from GABA-A benzodiazepine receptor in rat cerebral cortex; type: tissue-based
Summary of the method: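 Cortex from adult male Sprague–Dawley rats homogenized in 50 mM Tris-HCl pH 7.4, homogenization–centrifugation repeated three times in total. Membranes incubated with graded compound concentrations and [3H]diazepam (final 2 nM) for 90 min at 4 °C. Bound ligand collected by rapid GF/B filtration and counted by liquid scintillation. Nonspecific binding defined with 5 μM flunitrazepam.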

Mus musculus [2] = experiment: Dose required to induce convulsions in mice treated with subconvulsant pentylenetetrazole (40 mg/kg); type: functional
Summary of the method: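 Adult male mice (20–25 g) given drug ip (suspended in 10% diluted emulphor–90% saline, HCl salts), then challenged 5 min later with subconvulsant PTZ (40 mg/kg ip). Two independent raters observed clonic-tonic convulsions. ED50 = dose inducing convulsions in 50% of mice. Highest dose tested 40 mg/kg.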

Mus musculus [3] = experiment: Dose required to antagonize Diazepam (2.5 mg/kg) anticonvulsant effects in mice treated with pentylenetetrazole (80 mg/kg); type: functional
Summary of the method: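 Adult male mice (20–25 g) given diazepam 2.5 mg/kg ip in 10% diluted emulphor–90% saline. Drug or vehicle given ip 5 min later, then PTZ 80 mg/kg ip (CD100) after another 5 min. Two independent raters scored clonic-tonic convulsions; animals counted protected if seizure-free for 15 min. ED50 = dose antagonizing diazepam's anticonvulsant effect in 50% of mice.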

Mus musculus [4] = experiment: Dose required to induce convulsions in mice treated with subconvulsant pentylenetetrazole (40 mg/kg) (inactive); type: functional, organism-based
[5] = In vitro displacement of [3H]-diazepam from GABA-A benzodiazepine receptor in rat cerebral cortex; type: tissue-based
Summary of the method: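 Cortex from adult male Sprague–Dawley rats homogenized in 50 mM Tris-HCl pH 7.4, washed three times and resuspended. Incubated with varying test concentrations and [3H]diazepam (2 nM final) for 90 min at 4 °C. Ended by GF/B filtration, radioactivity counted by scintillation. Nonspecific binding defined with 5 μM flunitrazepam. IC50 reported.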

Mus musculus [6] = experiment: Dose required to antagonize Diazepam (2.5 mg/kg) anticonvulsant effects in mice treated with pentylenetetrazole (80 mg/kg) (inactive); type: functional, organism-based

SMILES	IC50 [1] [nM]	also measured
c1ccc(CNc2ccc3[nH]c4ccccc4c3c2)cc1	> 5000	
OCc1cc2c3ccccc3nc-2c[nH]1	1470	
COC(=O)c1cc2c(cn1)[nH]c1ccc(NCc3ccccc3)cc12	10	ED50 (Mus musculus [4]): inactive; ED50 (Mus musculus [3]): 15.5 mg/kg
c1ccc2c(c1)[nH]c1cnccc12 [NORHARMANE]		IC50 [5]: 1620 nM

Second part, led by results:

IC50 [1] [nM]	SMILES	also measured
50	O=C(OC1CCCC1)c1cc2c3ccccc3nc-2c[nH]1	
106	c1ccc(CNc2ccc3[nH]c4cnccc4c3c2)cc1	ED50 (Mus musculus [2]): 28 mg/kg; ED50 (Mus musculus [3]): 38 mg/kg
1300	Nc1ccc2[nH]c3cnccc3c2c1	
58	CC(=O)c1cc2c3ccccc3nc-2c[nH]1	
76	OCc1cc2c3cc(NCc4ccccc4)ccc3nc-2c[nH]1	ED50 (Mus musculus [2]): 40 mg/kg; ED50 (Mus musculus [6]): inactive
